Measurements pooled from the literature.
Compare with care: the assays were run in different laboratories.

CC(C(=O)Nc1c(F)cccc1F)N1CCN(c2ccccc2)CC1 (centres unmarked)  Tmax (female C57BL/6 mouse, brain; intraperitoneal, 10 mg/kg): 15 min
Cc1cc2sc(N)nc2c2cccnc12  Tmax (female BALB/c mouse, plasma; intraperitoneal, 30 mg/kg, single dose): 15 min
CC(=O)O[C@@]12CO[C@@H]1C[C@H](O)[C@@]1(C)C(=O)[C@H](O)C3=C(C)[C@@H](OC(=O)[C@H](O)[C@@H](NC(=O)OC(C)(C)C)c4ccccc4)C[C@@](O)([C@@H](OC(=O)c4ccccc4)[C@H]21)C3(C)C  Tmax (male Kunming mouse, liver; oral, 20 mg/kg): 30 min
C[C@@H](N[C@H]1CCN(c2ccc(CC(=O)O)cc2)C1)c1cccc2ccccc12  Tmax (male CD-1 mouse, plasma; subcutaneous, 3 mg/kg, single dose): 60 min
Nc1ncn([C@H]2C[C@H](O)[C@@H](CO)O2)c(=O)n1  Tmax (female C57BL/6 mouse, plasma; oral, 0.4 mg/kg): 4.98 min
CCOc1ccc(N(C)S(=O)(=O)c2cc(Cl)sc2C(=O)Nc2cc(Cl)cc(C(=O)O)c2)cc1OC  Tmax (male C57BL/6 mouse, plasma; intraperitoneal, 10 mg/kg): 15 min
COc1cc2c(NC3CCN(CCCC(=O)NCCCCCCCCCCCC(=O)N[C@H](C(=O)N4C[C@H](O)C[C@H]4C(=O)NCc4ccc(-c5scnc5C)cc4)C(C)(C)C)CC3)nc(N3CCC(F)(F)CC3)nc2cc1OCCCN1CCCC1  Tmax (male C57BL/6 mouse, plasma; intraperitoneal, 50 mg/kg, single dose): 30 min
C=CS(=O)(=O)c1ccc(Nc2nc(OCC3CCCCC3)c3nc[nH]c3n2)cc1  Tmax (male BALB/c mouse, plasma; intraperitoneal, 20 mg/kg, single dose): 4.8 min
CCN1CCN(Cc2ccc(NC(=O)c3ccc(C)c(NC(=O)c4cncc(-c5cccs5)c4)c3)cc2C(F)(F)F)CC1  Tmax (mouse, plasma; intraperitoneal, 20 mg/kg, single dose): 30 min
C[C@@H](NCCCc1cccc(C(F)(F)F)c1)c1cccc2ccccc12  Tmax (male CD-1 mouse, plasma; subcutaneous, 3 mg/kg, single dose): 15 min
Cc1c(C(=O)O)ccc2c3n(nc12)[C@@H]1[C@H](C3)N(CC2CC2)[C@@]2(C(=O)Nc3cc(Cl)ccc32)[C@H]1c1cccc(Cl)c1F  Tmax (female mouse, plasma; oral, 5 mg/kg): 282 min
